The target of one test is MEK1–NL + BRAF-V600E (Homo sapiens, UniProt Q02750). The test is described as follows: MEK1–NL NanoBRET coexpression assay with BRAF-V600E. The conditions noted are these: 1 μM Tram-bo. Type of test: binding. (In general: In BRET a luciferase serves as donor, and the signal depends on an acceptor being close.)
The next test has as its target MEK1–BRAF (Homo sapiens, UniProt Q02750). Description: Co-IP of MEK1 and FLAG-tagged BRAF from treated HEK293T cells. The format is cell-based. The conditions noted are these: 1 μM compound, 24 h. The essentials:
(§1)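 HEK293T cells (350,000/well) were transfected 24 h after seeding using Fugene HD. FLAG-BRAF or FLAG-KSR1 was given at 1 μg ml−1 for FLAG pulldown, or 0.5 μg ml−1 for endogenous MEK1 pulldown, each with 9 μg ml−1 carrier DNA. After 24 h, cells got 1 μM compound (0.1% DMSO) for 24 h. 100 μg of lysate was captured on anti-FLAG, anti-MEK1 or normal IgG beads (1 h, 4 °C), then eluted and western blotted for BRAF, MEK1 and FLAG.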

A further test concerns the target MEK1–KSR1 (Homo sapiens, UniProt Q02750). The test is described as follows: Co-IP of MEK1 and FLAG-tagged KSR1 from treated HEK293T cells. The conditions noted are these: 1 μM compound, 24 h. The format is cell-based. The method in brief:
as §1

Test [1] deals with 14–3–3–NL + MEK1 + BRAF-R509H (Homo sapiens, UniProt Q02750). Description: 14–3–3–NL NanoBRET assay with dimer mutant BRAF-R509H. The conditions noted are these: 14–3–3–NL–Tram-bo assay configuration. Type of test: binding.
Test [2] concerns the target 14–3–3–NL + MEK1 + KSR1-R665H (Homo sapiens, UniProt Q02750). The test is described as follows: 14–3–3–NL NanoBRET assay with dimer mutant KSR1-R665H. Type of test: binding. As to conditions: 14–3–3–NL–Tram-bo assay configuration.
The target in test [3] is 14–3–3–NL + MEK1 + CRAF-R401H (Homo sapiens, UniProt Q02750). Description: 14–3–3–NL NanoBRET assay with dimer mutant CRAF-R401H. Type of test: binding. As to conditions: 14–3–3–NL–Tram-bo assay configuration.

Here are results for 4 compounds from publication PMC10948974 (Nature chemical biology, 2023).

Turning to `CNS(=O)(=O)Nc1nccc(Cc2c(C)c3ccc(Oc4ncccn4)cc3oc2=O)c1F` [CH5126766], the “decrease in potency (calculated Ki) with BRAF-V600E versus WT BRAF” value on MEK1–NL + BRAF-V600E was ~ 100 fold. Further, the “effect on MEK1–BRAF interaction (co-IP)” value at MEK1–BRAF is given as “stabilized”. Besides, at MEK1–KSR1, the “effect on MEK1–KSR1 interaction (co-IP)” value was “stabilized”. In addition, the “change in potency, BRAF-R509H versus BRAF” value in test [1] is reported as “insensitive”.

Regarding `O=C(c1ccc(F)c(F)c1Nc1ccc(I)cc1F)N1CC(O)([C@@H]2CCCCN2)C1` [cobimetinib], in test [1], the “change in potency, BRAF-R509H versus BRAF” value is listed as “significant increase in potency”. In addition, the “change in potency, KSR1-R665H versus KSR1” value in test [2] is given as “decrease in potency”.

In the case of `CC(=O)Nc1cccc(-n2c(=O)n(C3CC3)c(=O)c3c(Nc4ccc(I)cc4F)n(C)c(=O)c(C)c32)c1` [trametinib], at MEK1–BRAF, the “effect on MEK1–BRAF interaction (co-IP)” value was “specifically reduced”. Besides, the “change in potency, BRAF-R509H versus BRAF” value in test [1] was “insensitive”. Moreover, in test [2], the “change in potency, KSR1-R665H versus KSR1” value was “small but significant decrease in potency”.

In the case of trametiglue, the “effect on MEK1–BRAF interaction (co-IP)” value at MEK1–BRAF was “stabilized”. Moreover, at MEK1–KSR1, the “effect on MEK1–KSR1 interaction (co-IP)” value is “stabilized”. Moreover, the “change in potency, BRAF-R509H versus BRAF” value in test [1] is “insensitive”. Also, in test [3], the “change in potency, CRAF-R401H versus CRAF” value is “decrease in potency”. Also, in test [2], the “change in potency, KSR1-R665H versus KSR1” value is recorded as “decrease in potency”.
